According to ChEMBL document CHEMBL1141231, “Discovery and development of a new class of potent, selective, orally active oxytocin receptor antagonists” (J Med Chem, 2005):
Converted amounts (≈) assume the structure as drawn. Where a SMILES comes first, the peptide text is derived from it. Bridges are numbered along the chain shown (N, C = ends). [ ]: non-standard residue; d: D form. Orn = NCCC[C@H](N)C(=O)O; Mpa = O=C(O)CCS

Tests used:
[1] = Stability of compound in presence of rat liver microsomes; type: ADME
Method in brief: (§1)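 Liver microsomes (human or rat) at final […] in 0.1 M phosphate pH 7.4 with compound at final 40 µM (1% DMSO), preincubated at 37 °C; reaction started with 1 mM NADPH; stopped with cold acetonitrile at 0, 20 and 60 min.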

Oxytocin receptor [2] = target: T1, Oxytocin receptor (Homo sapiens, UniProt P30559); test: Inhibitory activity against human Oxytocin induced intracellular Calcium mobilization in human Oxytocin receptor transfected HEK293-EBNA cells; type: functional, cell-based
T1 sequence (P30559 whole entry): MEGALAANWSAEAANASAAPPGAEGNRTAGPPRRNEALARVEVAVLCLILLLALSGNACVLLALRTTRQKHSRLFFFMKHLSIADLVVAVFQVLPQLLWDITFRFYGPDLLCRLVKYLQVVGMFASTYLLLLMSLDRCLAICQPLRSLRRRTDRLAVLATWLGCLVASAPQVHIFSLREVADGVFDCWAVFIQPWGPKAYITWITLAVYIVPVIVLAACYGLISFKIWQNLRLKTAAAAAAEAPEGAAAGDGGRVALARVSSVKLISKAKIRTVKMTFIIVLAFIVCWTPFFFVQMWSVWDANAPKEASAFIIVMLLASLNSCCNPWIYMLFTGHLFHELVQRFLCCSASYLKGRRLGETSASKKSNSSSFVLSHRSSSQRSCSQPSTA

Homo sapiens = species: Homo sapiens; test: Selectivity for human vasopressin V1a receptor over human oxytocin receptor
Oxytocin receptor [3] = target: T1, Oxytocin receptor; test: biochemical; type: cell-based, HEK293-EBNA
Vasopressin V1a receptor [4] = target: T2, Vasopressin V1a receptor (Homo sapiens, UniProt P37288); test: Displacement of [125I]LVA antagonist from human vasopressin 1a receptor expressed in HEK293-EBNA cells; type: cell-based
Target sequence in this assay (P37288 whole entry): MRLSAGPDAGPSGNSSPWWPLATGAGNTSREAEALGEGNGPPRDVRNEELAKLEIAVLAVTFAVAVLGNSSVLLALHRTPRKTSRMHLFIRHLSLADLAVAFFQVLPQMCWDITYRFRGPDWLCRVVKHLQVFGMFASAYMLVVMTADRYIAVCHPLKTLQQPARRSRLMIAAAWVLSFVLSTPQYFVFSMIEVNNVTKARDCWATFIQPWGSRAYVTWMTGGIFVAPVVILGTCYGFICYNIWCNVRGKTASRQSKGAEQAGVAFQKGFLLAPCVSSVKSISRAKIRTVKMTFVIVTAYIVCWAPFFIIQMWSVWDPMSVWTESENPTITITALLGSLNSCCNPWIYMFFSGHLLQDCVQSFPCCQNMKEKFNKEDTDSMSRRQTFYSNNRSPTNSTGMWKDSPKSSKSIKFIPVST

[5] = Solubility in aqueous medium; type: physicochemical; conditions: aqueous medium; read-out: Solubility
Cytochrome P450 2C9 = Cytochrome P450 2C9 (Homo sapiens, UniProt P11712); test: Inhibitory activity against cytochrome P450 2C9 isoform
[6] = Solubility in saline; type: physicochemical
Cytochrome P450 2C19 = Cytochrome P450 2C19 (Homo sapiens, UniProt P33261); test: Inhibitory activity against cytochrome P450 2C19 isoform; type: ADME
Method in brief: (§2)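 Baculovirus/insect-cell-expressed CYP isoforms are incubated with a specific fluorogenic substrate and several compound concentrations in 1% DMSO. Fluorescence of the product after a defined reaction time gives % inhibition at each concentration and the IC50.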

Liver microsomes = test: Stability of compound in presence of human liver microsomes; type: ADME, Microsome; method in brief: as §1
[7] = target: T3, Oxytocin receptor (Homo sapiens) (UniProt P30559); test: Displacement of [125I]OVTA antagonist from human oxytocin receptor expressed in HEK293-EBNA cells at 10 uM; type: cell-based
T3 sequence (whole entry): T1 sequence (P30559 whole entry)

Vasopressin V1a receptor [8] = target: T2, Vasopressin V1a receptor; conditions: HEK293-EBNA, at 10 µM
Target sequence in this assay (P37288 whole entry, looked up): as the sequence (P37288 whole entry) above

Oxytocin receptor [9] = target: T4, Oxytocin receptor (Rattus norvegicus, UniProt P70536); test: Displacement of [125I]OVTA antagonist from rat oxytocin receptor expressed in HEK293-EBNA cells; type: cell-based
T4 sequence (P70536 whole entry): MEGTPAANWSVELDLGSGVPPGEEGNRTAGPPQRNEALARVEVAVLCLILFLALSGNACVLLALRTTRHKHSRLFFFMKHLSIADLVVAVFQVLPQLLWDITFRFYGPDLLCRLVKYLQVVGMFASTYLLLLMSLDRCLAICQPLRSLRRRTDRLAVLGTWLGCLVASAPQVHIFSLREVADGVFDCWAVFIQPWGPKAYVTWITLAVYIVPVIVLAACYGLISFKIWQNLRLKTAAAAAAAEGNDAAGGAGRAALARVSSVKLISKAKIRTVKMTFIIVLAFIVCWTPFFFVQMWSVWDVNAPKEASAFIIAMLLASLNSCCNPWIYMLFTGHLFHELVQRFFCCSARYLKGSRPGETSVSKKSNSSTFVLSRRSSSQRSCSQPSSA

[10] = target: T5, Oxytocin receptor (Rattus norvegicus) (UniProt P70536); test: Inhibition of oxytocin-induced uterine contractions in nonpregnant rats administered at 10 mg/kg, iv; type: functional, organism-based; parameters: dose 10 mg/kg
T5 sequence (whole entry): T4 sequence (P70536 whole entry)
Method in brief: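 Anaesthetized nonpregnant rats; compound given as a solution by iv infusion in NP3S, PEG/saline or saline. Uterine intraluminal pressure AUC is read relative to the third OT injection. Inhibition is taken versus vehicle values at 5 min after OT administration.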

[11] = target: T5, Oxytocin receptor (Rattus norvegicus); test: Inhibition of oxytocin-induced uterine contractions in nonpregnant rats administered at 30 mg/kg, po; type: functional, organism-based; parameters: dose 30 mg/kg
Method in brief: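 Anaesthetized nonpregnant rats dosed orally by esophagus cannulation with a solution in NP3S, PEG/saline or saline. Uterine intraluminal pressure AUC is read versus vehicle. The value is the maximum inhibition within a 3 h interval after OT administration.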

[12] = Inhibitory activity against cytochrome P450; type: ADME
Method in brief: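 Baculovirus/insect-cell expressed CYP isoforms incubated with compound at several concentrations in 1% DMSO plus isoform-specific fluorogenic substrate; fluorescence after a fixed reaction time used to compute % inhibition and IC50.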

[13] = target: T5, Oxytocin receptor (Rattus norvegicus); test: In vivo efficacy against oxytocin-induced uterine contractions in nonpregnant rats administered iv; type: functional, organism-based
Method in brief: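 Anaesthetized nonpregnant rats; compound given as a solution by iv infusion in NP3S, PEG/saline or saline. Contractions read as AUC of intraluminal uterine pressure over 35 min, relative to the third OT injection, and expressed as % inhibition versus a vehicle group. ED50 is taken from a dose-response curve of peak inhibition values.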

Rattus norvegicus = test: Inhibition of spontaneous uterine contraction in late-term pregnant rats at 30 mg/kg, po
Cytochrome P450 3A4 = Cytochrome P450 3A4 (Homo sapiens, UniProt P08684); test: Inhibitory activity against cytochrome P450 3A4 isoform; type: ADME; method in brief: as §2
[14] = Dissociation constant of the compound; type: physicochemical
Vasopressin V2 receptor = Vasopressin V2 receptor (Homo sapiens, UniProt P30518); test: Displacement of [125I]LVA antagonist from human vasopressin 2 receptor expressed in HEK293-EBNA cells; type: cell-based
[15] = Oral bioavailability in rat; type: ADME, organism-based; conditions: in vivo

Cytochrome P450 2C9, sequence (P11712 whole entry, canonical isoform): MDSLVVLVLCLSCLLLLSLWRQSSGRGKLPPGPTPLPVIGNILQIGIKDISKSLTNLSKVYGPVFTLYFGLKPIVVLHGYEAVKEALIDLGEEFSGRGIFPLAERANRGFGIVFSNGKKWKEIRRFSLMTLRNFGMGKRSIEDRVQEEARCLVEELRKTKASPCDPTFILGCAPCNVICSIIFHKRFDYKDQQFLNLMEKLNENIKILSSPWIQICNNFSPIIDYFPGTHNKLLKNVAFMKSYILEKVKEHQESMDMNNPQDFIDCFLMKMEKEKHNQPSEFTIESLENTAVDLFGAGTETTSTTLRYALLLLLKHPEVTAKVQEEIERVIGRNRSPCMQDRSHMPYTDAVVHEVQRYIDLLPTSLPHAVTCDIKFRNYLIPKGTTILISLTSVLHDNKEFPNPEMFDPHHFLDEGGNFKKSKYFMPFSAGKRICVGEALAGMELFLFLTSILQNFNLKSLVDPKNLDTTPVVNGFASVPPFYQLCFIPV
Vasopressin V2 receptor, sequence (P30518 whole entry): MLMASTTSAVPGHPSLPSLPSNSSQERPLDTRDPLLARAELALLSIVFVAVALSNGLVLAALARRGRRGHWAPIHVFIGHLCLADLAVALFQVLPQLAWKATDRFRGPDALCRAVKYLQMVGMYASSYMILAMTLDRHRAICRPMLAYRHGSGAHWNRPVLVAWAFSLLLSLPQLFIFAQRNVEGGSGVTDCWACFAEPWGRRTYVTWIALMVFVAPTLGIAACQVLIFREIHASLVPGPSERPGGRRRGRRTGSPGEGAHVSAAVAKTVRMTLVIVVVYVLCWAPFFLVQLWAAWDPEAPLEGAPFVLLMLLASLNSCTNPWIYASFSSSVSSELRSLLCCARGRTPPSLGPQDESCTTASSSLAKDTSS
Cytochrome P450 3A4, sequence (P08684 whole entry, canonical isoform): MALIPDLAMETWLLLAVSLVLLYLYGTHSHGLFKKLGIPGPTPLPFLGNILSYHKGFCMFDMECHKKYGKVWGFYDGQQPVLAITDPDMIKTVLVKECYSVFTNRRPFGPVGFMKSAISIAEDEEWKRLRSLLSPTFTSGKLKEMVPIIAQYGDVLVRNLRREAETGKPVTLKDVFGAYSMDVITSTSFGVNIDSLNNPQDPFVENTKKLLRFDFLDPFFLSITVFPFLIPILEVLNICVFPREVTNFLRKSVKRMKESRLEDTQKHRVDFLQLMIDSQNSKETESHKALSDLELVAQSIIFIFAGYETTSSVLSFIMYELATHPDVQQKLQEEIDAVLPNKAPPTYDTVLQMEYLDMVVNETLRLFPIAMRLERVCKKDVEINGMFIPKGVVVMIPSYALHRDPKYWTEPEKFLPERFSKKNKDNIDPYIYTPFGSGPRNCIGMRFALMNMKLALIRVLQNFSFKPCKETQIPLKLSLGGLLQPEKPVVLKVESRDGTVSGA
Cytochrome P450 2C19, sequence (P33261 whole entry, canonical isoform): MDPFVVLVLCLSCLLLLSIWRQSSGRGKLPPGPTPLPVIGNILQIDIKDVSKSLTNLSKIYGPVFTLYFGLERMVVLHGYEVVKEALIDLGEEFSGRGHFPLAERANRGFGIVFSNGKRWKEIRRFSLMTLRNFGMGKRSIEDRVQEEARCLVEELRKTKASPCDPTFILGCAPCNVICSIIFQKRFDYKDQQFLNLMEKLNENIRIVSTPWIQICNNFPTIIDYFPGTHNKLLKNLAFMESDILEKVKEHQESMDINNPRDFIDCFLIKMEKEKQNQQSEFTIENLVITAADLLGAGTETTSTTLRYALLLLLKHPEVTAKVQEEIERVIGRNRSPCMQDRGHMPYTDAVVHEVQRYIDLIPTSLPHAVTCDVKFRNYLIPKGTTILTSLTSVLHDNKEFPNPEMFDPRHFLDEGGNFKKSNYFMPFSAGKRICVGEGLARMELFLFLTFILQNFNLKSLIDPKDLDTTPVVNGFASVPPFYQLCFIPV

SMILES	Ratio Ki (Homo sapiens)	Ki (Oxytocin receptor [3])	Ki (Vasopressin V1a receptor [4])	inhibition [7]	inhibition (Vasopressin V1a receptor [8])	Ki (Oxytocin receptor [9])	other results
O=C(CN(c1ccc(Cl)cc1)S(=O)(=O)c1ccc(CCCO)cc1)N/N=C1\C(=O)Nc2ccccc21	150	4.1 nM	615 nM	–	–	–	metabolised [1]: 31%; IC50 (Oxytocin receptor [2]): 32 nM; solubility [5]: < 1 µg/mL; IC50 (Cytochrome P450 2C9): 345 nM; solubility [6]: < 1 µg/mL; IC50 (Cytochrome P450 2C19): 50 nM; MET (Liver microsomes): 34%
Cc1ccc(N(CC(=O)N/N=C/c2ccccc2F)S(=O)(=O)c2ccccc2)cc1	–	–	–	< 50%	< 50%	–	–
Cc1ccc(N(CC(=O)Nc2cccc(Cl)c2C)S(C)(=O)=O)cc1	–	–	–	< 50%	< 50%	–	–
O=C(CCc1ccc(S(=O)(=O)N(CC(=O)N/N=C2\C(=O)Nc3ccccc32)c2ccc(Cl)cc2)cc1)NCCCO	102	0.9 nM	94 nM	–	–	–	solubility [5]: < 1 µg/mL; solubility [6]: < 1 µg/mL
Cc1ccc(N(CC(=O)N/N=C/c2ccccc2Cl)S(=O)(=O)c2ccccc2)cc1	–	–	–	< 50%	< 50%	–	–
CCOc1ccc(C[C@H]2NC(=O)CCSSC[C@@H](C(=O)N3CCC[C@H]3C(=O)N[C@@H](CCCN)C(=O)NCC(N)=O)NC(=O)[C@H](CC(N)=O)NC(=O)[C@H]([C@@H](C)O)NC(=O)[C@H]([C@@H](C)CC)NC2=O)cc1 [ATOSIBAN] ([Mpa][dY](Et)ITNCP[Orn]G-NH2; disulfide 1-6)	–	27 nM	0.63 nM	–	–	76 nM	IC50 (Oxytocin receptor [2]): 59 nM
COCCOCCOc1ccc(S(=O)(=O)N(CC(=O)N/N=C2\C(=O)Nc3ccccc32)c2ccc(Cl)cc2)cc1	176	3 nM	511 nM	–	–	12 nM	metabolised [1]: 89%; IC50 (Oxytocin receptor [2]): 7 nM; solubility [5]: < 1 µg/mL; IC50 (Cytochrome P450 2C9): 330 nM; solubility [6]: < 1 µg/mL; inhibition [10]: 23.3%; MET (Liver microsomes): 79%
CN(C)CCCNC(=O)CCc1ccc(S(=O)(=O)N(CC(=O)N/N=C2\C(=O)Nc3ccccc32)c2ccc(Cl)cc2)cc1	65	0.65 nM	42 nM	–	–	0.67 nM	metabolised [1]: 0%; inhibition [11]: 35%; IC50 [12]: > 1000 nM; ED50 [13]: 1.4 mg/kg; inhibition [10]: 72%; inhibition in vivo at 30 mg/kg (Rattus norvegicus): 29.3%; MET (Liver microsomes): 18%
CCOc1ccc(S(=O)(=O)N(CC(=O)OC)c2ccc(C)cc2)cc1	–	–	–	< 50%	< 50%	–	–
CCN(CC)C(=O)CN(c1ccc(OC)cc1)S(=O)(=O)c1ccccc1	–	–	–	< 50%	< 50%	–	–
COc1ccccc1/C=N/NC(=O)CN(c1ccc(C)cc1)S(=O)(=O)c1ccccc1	–	–	–	< 50%	< 50%	–	–
O=C(CN(c1ccc(Cl)cc1)S(=O)(=O)c1ccccc1)Nc1ccccc1	–	–	–	< 50%	< 50%	–	–
CC(C)CCN(CC(=O)N1CCc2ccccc2C1)S(=O)(=O)c1ccccc1	–	–	–	< 50%	< 50%	–	–
COc1ccc(N(CC(=O)Nc2cccc(Cl)c2C)S(=O)(=O)c2ccccc2)cc1Cl	–	–	–	< 50%	< 50%	–	–
CN(C)CCCOc1ccc(S(=O)(=O)N(CC(=O)N/N=C2\C(=O)Nc3ccncc32)c2ccc(Cl)cc2)cc1	5	115 nM	618 nM	–	–	140 nM	metabolised [1]: 41%; IC50 (Oxytocin receptor [2]): 840 nM; IC50 [12]: > 1000 nM; inhibition [10]: 23.8%; MET (Liver microsomes): 20%
CCOc1ccc(S(=O)(=O)N(CC(=O)NN)c2ccc(C)cc2)cc1	–	–	–	< 50%	< 50%	–	–
O=C(CN(CCc1ccccc1)S(=O)(=O)c1ccccc1)N1CCc2ccccc2C1	–	–	–	< 50%	< 50%	–	–
Cl.O=C(CN(c1ccc(Cl)cc1)S(=O)(=O)c1ccc(OCCN2CCOCC2)cc1)/N=N/c1c(O)[nH]c2ccccc12	–	–	–	–	–	–	solubility [5]: 127 µg/mL; solubility [6]: 2.5 µg/mL

Second part, led by results:

Ratio Ki (Homo sapiens)	Ki (Oxytocin receptor [3])	Ki (Vasopressin V1a receptor [4])	inhibition [7]	inhibition (Vasopressin V1a receptor [8])	Ki (Oxytocin receptor [9])	SMILES	other results
84	7 nM	582 nM	–	–	25 nM	O=C(CN(c1ccc(Cl)cc1)S(=O)(=O)c1ccc(NCCN2CCOCC2)cc1)N/N=C1\C(=O)Nc2ccccc21	metabolised [1]: 40%; IC50 (Cytochrome P450 3A4): 310 nM; MET (Liver microsomes): 73%
56	64 nM	3610 nM	–	–	–	CCOc1ccc(S(=O)(=O)N(CC(=O)N/N=C2\C(=O)Nc3ccncc32)c2ccc(Cl)cc2)cc1	pKa [14]: 4.4
456	1.6 nM	730 nM	–	–	2.7 nM	CN(C)CCCOc1ccc(S(=O)(=O)N(CC(=O)N/N=C2\C(=O)NC(=O)c3ccccc32)c2ccc(Cl)cc2)cc1	metabolised [1]: 89%; IC50 (Oxytocin receptor [2]): 15 nM; solubility [5]: 580 µg/mL (≈ 970 µM); solubility [6]: 2 µg/mL (≈ 3.34 µM); IC50 [12]: > 1000 nM; inhibition [10]: 39.8%; MET (Liver microsomes): 91%
148	0.9 nM	133 nM	–	–	8 nM	O=C(CN(c1ccc(Cl)cc1)S(=O)(=O)c1ccc(OCCN2CCOCC2)cc1)N/N=C1\C(=O)Nc2ccccc21	metabolised [1]: 21%; inhibition [11]: 30%; IC50 [12]: > 1000 nM; ED50 [13]: 9.4 mg/kg; inhibition [10]: 43%; MET (Liver microsomes): 57%
171	7 nM	1180 nM	–	–	33 nM	COCCOc1ccc(S(=O)(=O)N(CC(=O)N/N=C2\C(=O)Nc3ccccc32)c2ccc(Cl)cc2)cc1	solubility [5]: < 1 µg/mL; solubility [6]: < 1 µg/mL
100	–	–	–	–	–	CCOc1ccc(S(=O)(=O)N(CC(=O)N/N=C2\C(=O)Nc3ccccc32)c2ccc(C)cc2)cc1	ED50 [13]: 10 mg/kg; inhibition [10]: 49.9%
–	14 nM	1410 nM	–	–	25 nM	CCOc1ccc(S(=O)(=O)N(CC(=O)NN=C2C(=O)Nc3ccccc32)c2ccc(C)cc2)cc1	IC50 (Oxytocin receptor [2]): 30 nM; solubility [5]: < 1 µg/mL; solubility [6]: < 1 µg/mL; Ki (Vasopressin V2 receptor): 2500 nM; bioavailability [15]: 6%
84	2.1 nM	176 nM	–	–	15 nM	CN(C)CCOc1ccc(S(=O)(=O)N(CC(=O)N/N=C2\C(=O)Nc3ccccc32)c2ccc(Cl)cc2)cc1	IC50 (Oxytocin receptor [2]): 59 nM
59	1.1 nM	65 nM	–	–	4.6 nM	CN(C)CCCOc1ccc(S(=O)(=O)N(CC(=O)N/N=C2\C(=O)Nc3ccccc32)c2ccc(Cl)cc2)cc1	metabolised [1]: 26%; IC50 (Oxytocin receptor [2]): 14 nM; inhibition [11]: 22%; IC50 [12]: > 1000 nM; ED50 [13]: 7.5 mg/kg; inhibition [10]: 67.4%; MET (Liver microsomes): 0%
